Blank lines part the entries; values can stand above or below the compound they belong to.
Tests used:
[1] = Metabolic stability in Han Wistar rat hepatocytes at 1 uM after 16 mins; assay type: ADME, cell-based, Hepatocyte; conditions: read-out: Stability
Method in brief: (§1)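 Hepatocytes isolated from Han Wistar rat liver by two-step perfusion and Percoll purification; viability by trypan blue. Incubated at 0.5×10^6 viable cells/mL in Williams' medium E + 5% FCS with 1 µM compound, shaken continuously. Aliquots taken at 2–60 min and quenched with cold methanol, frozen overnight, centrifuged. Supernatant analysed by LC-MS/MS.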

[2] = Metabolic stability in Han Wistar rat hepatocytes at 1 uM after 60 mins; assay type: ADME, cell-based, Hepatocyte; conditions: read-out: Stability; method in brief: as §1
[3] = Metabolic stability in Han Wistar rat hepatocytes at 1 uM after 45 mins; assay type: ADME, cell-based, Hepatocyte; conditions: read-out: Stability; method in brief: as §1
[4] = Metabolic stability in Han Wistar rat hepatocytes at 1 uM after 8 mins; assay type: ADME, cell-based, Hepatocyte; conditions: read-out: Stability; method in brief: as §1
[5] = Metabolic stability in Han Wistar rat hepatocytes at 1 uM after 2 mins; assay type: ADME, cell-based, Hepatocyte; conditions: read-out: Stability; method in brief: as §1
[6] = Metabolic stability in Han Wistar rat hepatocytes at 1 uM after 30 mins; assay type: ADME, cell-based, Hepatocyte; conditions: read-out: Stability; method in brief: as §1
A549 [7] = experiment: Cellular uptake in human A549 cells assessed per 1-'5 cells at 0.2 MBq after 10 mins by gamma counting; assay type: ADME, cell-based; conditions: a549, 10 min
Method in brief: (§2)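 Sub-confluent cells seeded 1–2 days earlier (A549 and DU145 in DMEM + 10% FBS; NCI-H460 in DMEM/F-12 + 10% FBS). Washed with PBS, then incubated with 0.2 MBq radiotracer per well in PBS + 0.1% BSA (8% EtOH) at 37 °C, 5% CO2, for 10, 20, 30 and 60 min. Washed, lysed in 1 M NaOH and gamma-counted. Expressed as % applied dose per 10^5 cells, decay-corrected, in triplicate.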

NCI-H460 [8] = experiment: Cellular uptake in human NCI-H460 cells at 0.2 MBq up to 60 mins by gamma counting in presence of FET; assay type: ADME, cell-based; conditions: nci-h460, 1 h
A549 [9] = experiment: Cellular uptake in human A549 cells at 0.2 MBq by gamma counting; assay type: ADME, cell-based; conditions: TDE = time-dependent effect; method in brief: as §2
NCI-H460 [10] = experiment: Cellular uptake in human NCI-H460 cells assessed per 1-'5 cells at 0.2 MBq after 10 mins by gamma counting; assay type: ADME, cell-based; conditions: nci-h460, 10 min; method in brief: as §2
NCI-H460 [11] = experiment: Cellular uptake in human NCI-H460 cells assessed per 1-'5 cells at 0.2 MBq after 60 mins by gamma counting; assay type: ADME, cell-based; conditions: nci-h460, 1 h; method in brief: as §2
A549 [12] = experiment: Cellular uptake in human A549 cells assessed per 1-'5 cells at 0.2 MBq after 30 mins by gamma counting; assay type: ADME, cell-based; conditions: a549, 0.5 h; method in brief: as §2
DU-145 [13] = experiment: Cellular uptake in human DU145 cells assessed per 1-'5 cells at 0.2 MBq after 60 mins by gamma counting; assay type: ADME, cell-based; conditions: du-145, 1 h; method in brief: as §2
DU-145 [14] = experiment: Cellular uptake in human DU145 cells at 0.2 MBq up to 60 mins by gamma counting in presence of L-3-FCBT; assay type: ADME, cell-based; conditions: du-145, 1 h
A549 [15] = experiment: Cellular uptake in human A549 cells at 0.2 MBq up to 60 mins by gamma counting in presence of L-3-FCBT; assay type: ADME, cell-based; conditions: a549, 1 h
NCI-H460 [16] = experiment: Cellular uptake in human NCI-H460 cells at 0.2 MBq by gamma counting; assay type: ADME, cell-based; conditions: TDE = time-dependent effect; method in brief: as §2
DU-145 [17] = experiment: Cellular uptake in human DU145 cells at 0.2 MBq by gamma counting; assay type: ADME, cell-based; conditions: TDE = time-dependent effect; method in brief: as §2
DU-145 [18] = experiment: Cellular uptake in human DU145 cells assessed per 1-'5 cells at 0.2 MBq after 10 mins by gamma counting; assay type: ADME, cell-based; conditions: du-145, 10 min; method in brief: as §2
[19] = Stability of the compound in human plasma at 22 MBq/mL up to 120 mins; assay type: ADME, cell-free; conditions: read-out: Stability
Method in brief: (§3)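 Radiotracer at 22 MBq/mL incubated in human or rat plasma at 37 °C; sampled at 0, 30, 60, 90 and 120 min. Proteins precipitated with MeOH and centrifuged. Supernatant analysed by radio-HPLC and by radio-TLC (BuOH/AcOH/H2O 12:3:5). Intact tracer expressed as % of the 0 min sample.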

DU-145 [20] = experiment: Cellular uptake in human DU145 cells at 0.2 MBq up to 60 mins by gamma counting in presence of FET; assay type: ADME, cell-based; conditions: du-145, 1 h
NCI-H460 [21] = experiment: Cellular uptake in human NCI-H460 cells at 0.2 MBq up to 60 mins by gamma counting in presence of L-3-FCBT; assay type: ADME, cell-based; conditions: nci-h460, 1 h
[22] = (§4) Stability of the compound in rat plasma at 22 MBq/mL up to 120 mins; assay type: ADME, cell-free; conditions: read-out: Stability; method in brief: as §3
A549 [23] = experiment: Cellular uptake in human A549 cells at 0.2 MBq up to 60 mins by gamma counting in presence of FET; assay type: ADME, cell-based; conditions: a549, 1 h
Plasma = experiment: as §4; assay type: ADME, cell-free; conditions: 2 h; method in brief: as §3
[24] = Stability of the compound in human plasma at 22 MBq/mL after 5 mins; assay type: ADME, cell-free; conditions: read-out: Stability
[25] = Lipophilicity, log D of the compound; assay type: physicochemical; conditions: octanol/water
Method in brief: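 Shake-flask logD, run manually in two vials. Compound (0.1 mg) in octanol saturated with 10 mM phosphate buffer pH 7.4, sonicated 3 min, shaken 4 min at 20 °C. Phases separated by centrifugation, then quantified by reversed-phase HPLC with UV at 254 nm by peak area.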

remaining at 16 min, 1 µM [1]: 98%
remaining at 1 h, 1 µM [2]: 94%
remaining at 0.75 h, 1 µM [3]: 95%
remaining at 8 min, 1 µM [4]: 99%
remaining at 2 min, 1 µM [5]: 100%
remaining at 0.5 h, 1 µM [6]: 97%
SMILES: N[C@@H](Cc1ccc(O[C@H]2C[C@@H](F)C2)cc1)C(=O)O

Drug uptake (A549 [7]): 2.8%
Drug uptake (NCI-H460 [8]): Not Active
Drug uptake (A549 [9]): tde
Drug uptake (NCI-H460 [10]): 0.7%
Drug uptake (NCI-H460 [11]): 2.1%
Drug uptake (A549 [12]): 5.8%
Drug uptake (DU-145 [13]): 2.1%
Drug uptake (DU-145 [14]): Not Active
Drug uptake (A549 [15]): Not Active
Drug uptake (NCI-H460 [16]): tde
Drug uptake (DU-145 [17]): tde
Drug uptake (DU-145 [18]): 0.7%
remaining at 2 h, 22 MBq/mL [19]: > 99.9%
Drug uptake (DU-145 [20]): Not Active
Drug uptake (NCI-H460 [21]): Not Active
remaining at 2 h, 22 MBq/mL [22]: > 99.9%
Drug uptake (A549 [23]): Not Active
SMILES: N[C@@H](Cc1ccc(O[C@H]2C[C@@H]([18F])C2)cc1)C(=O)O

remaining at 2 h, 22 MBq/mL [19]: 87%
Stability (Plasma): Stable
remaining at 5 min, 22 MBq/mL [24]: 95%
SMILES: N[C@@H](Cc1ccc(OCC[18F])cc1)C(=O)O [FLORETYROSINE F18]

logD [25]: -1.51
SMILES: N[C@@H](Cc1ccc(OCCF)cc1)C(=O)O [O-(2-FLUOROETHYL)-L-TYROSINE]

— ChEMBL document CHEMBL2311343, “Investigations into the synthesis, radiofluorination and conjugation of a new [¹⁸F]fluorocyclobutyl prosthetic group and its in vitro stability using a tyrosine model system” (Bioorg Med Chem, 2013)
